According to PMC7079967 (Medicinal Chemistry Research, 2016):

How the values were obtained:
Format in all cases: cell-based
[1] = test system: human cervix carcinoma cells (HeLa); test: Antiproliferative; details: 96 h, read-out: IC50 HeLa
Procedure, shortened: (§1)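 Cells in growth medium proliferated with variable concentrations of test compound at 37 °C in a humidified CO2-controlled atmosphere. Incubation was 48 h for L1210 and 96 h for HeLa. Cell number was then counted with a Coulter counter. IC50 was the concentration inhibiting cell proliferation by 50 %.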

[2] = test system: murine leukemia cells (L1210); test: Antiproliferative; details: Mus musculus, L1210, 48 h, read-out: IC50 L1210
Procedure, shortened: as §1

[3] = test system: human T-lymphocyte cells (CEM); test: Antiproliferative; details: 72 h, read-out: IC50 CEM
Procedure, shortened: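 Human T-lymphocyte CEM cells, suspended in growth medium, were left to proliferate in microtiter wells with varying amounts of test compound at 37 °C in a humidified, CO2-controlled atmosphere. After 72 h, cells were counted with a Coulter counter. IC50 is the concentration that inhibits cell proliferation by 50 %.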

[4] = test system: L1210, CEM and HeLa tumor cell lines; test: Cytostatic activity stated over the three tumor cell lines together
Reovirus-1 = test: Antiviral assay, virus-induced cytopathicity in Vero cells; details: read-out: IC50 Reovirus-1
Parainfluenza-3 virus = test: as above; details: read-out: IC50 Parainfluenza-3 virus
Sindbis virus = test: as above; details: read-out: IC50 Sindbis virus

SMILES	IC50 [1] [µM]	IC50 [2] [µM]	IC50 [3] [µM]	cytostatic potential, fold lower than 6-mercaptopurine ([4]; compared with 6-mercaptopurine over L1210, CEM, HeLa)	IC50 ([4]; read-out: IC50, cytostatic activity against the three tumor cell lines) [µM]	IC50 (Reovirus-1) [µM]	IC50 (Parainfluenza-3 virus) [µM]	IC50 (Sindbis virus) [µM]
O=c1[nH]cc(F)c(=O)[nH]1 [5-Fluorouracil, reference compound]	0.54 ± 0.12	0.33 ± 0.17	18 ± 5	–	–	–	–	–
Sc1ncnc2nc[nH]c12 [6-Mercaptopurine, reference compound]	1.1 ± 0.1	2.8 ± 1.1	2.8 ± 1.3	–	–	–	–	–
CC(=O)OC[C@H]1O[C@@H](NC(=O)NC(=O)CCCc2ccc3c(c2)CCCC3)[C@H](OC(C)=O)[C@@H](OC(C)=O)[C@@H]1OC(C)=O [Compound 6b, N-4-(5,6,7,8-Tetrahydronaphthalen-2-yl)butanoyl-N′-(2,3,4,6-tetra-O-acetyl-β-D-glucopyranosyl)-urea]	66 ± 12	78	38 ± 10	–	–	–	–	–
CC(=O)OC[C@H]1O[C@@H](NC(=O)NC(=O)COc2ccc(-c3ccccc3)cc2)[C@H](OC(C)=O)[C@@H](OC(C)=O)[C@@H]1OC(C)=O [Compound 6c, N-2-(Biphenyl-4-yloxy)acetyl-N′-(2,3,4,6-tetra-O-acetyl-β-D-glucopyranosyl)-urea]	> 250	> 250	> 250	–	–	–	–	–
O=C(CCCc1ccc2c(c1)CCCC2)NC(=O)N[C@@H]1O[C@H](CO)[C@@H](O)[C@H](O)[C@H]1O [Compound 7b, N-4-(5,6,7,8-Tetrahydronaphthalen-2-yl)butanoyl-N′-(β-D-glucopyranosyl)-urea]	> 250	> 250	> 250	–	–	–	–	–
O=C(COc1ccc(-c2ccccc2)cc1)NC(=O)N[C@@H]1O[C@H](CO)[C@@H](O)[C@H](O)[C@H]1O [Compound 7c, N-2-(Biphenyl-4-yloxy)acetyl-N′-(β-D-glucopyranosyl)-urea]	19 ± 3	9 ± 5.9	24 ± 1	5- to 15 fold	9 to 24	–	–	–
NC(=O)c1ncn([C@@H]2O[C@H](CO)[C@@H](O)[C@H]2O)n1 [Ribavirin]	–	–	–	–	–	> 250	250	> 250
